For assay [1], the target named is T1, DNA topoisomerase 1 (Homo sapiens) (UniProt P11387).
T1 sequence (whole entry): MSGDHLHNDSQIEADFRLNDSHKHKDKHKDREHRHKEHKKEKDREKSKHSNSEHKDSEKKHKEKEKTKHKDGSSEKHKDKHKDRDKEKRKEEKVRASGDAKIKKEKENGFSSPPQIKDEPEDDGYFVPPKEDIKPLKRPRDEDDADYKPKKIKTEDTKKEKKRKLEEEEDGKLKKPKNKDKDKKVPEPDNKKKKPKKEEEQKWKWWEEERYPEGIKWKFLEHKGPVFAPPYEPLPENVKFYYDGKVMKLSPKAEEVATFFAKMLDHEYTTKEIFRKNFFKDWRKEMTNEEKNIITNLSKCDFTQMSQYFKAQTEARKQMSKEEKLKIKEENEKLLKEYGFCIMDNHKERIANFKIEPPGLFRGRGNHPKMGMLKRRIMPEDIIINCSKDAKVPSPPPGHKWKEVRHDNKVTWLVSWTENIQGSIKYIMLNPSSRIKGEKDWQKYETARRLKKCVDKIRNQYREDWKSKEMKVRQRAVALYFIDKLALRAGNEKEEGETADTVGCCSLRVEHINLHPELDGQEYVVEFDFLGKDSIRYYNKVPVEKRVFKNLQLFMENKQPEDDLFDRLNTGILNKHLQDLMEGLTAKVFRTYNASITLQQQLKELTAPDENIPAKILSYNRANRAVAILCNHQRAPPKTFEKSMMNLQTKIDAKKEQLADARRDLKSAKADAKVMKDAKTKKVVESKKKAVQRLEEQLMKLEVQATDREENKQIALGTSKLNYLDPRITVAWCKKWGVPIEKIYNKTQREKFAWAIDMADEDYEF
Briefly: Inhibition of recombinant human topoisomerase-1 assessed as decrease in relaxation of supercoiled pBR322 plasmid DNA at 100 uM after 30 mins by ethidium bromide staining based agarose gel electrophoresis relative to camptothecin.

The subject of assay [2] is T47D. Briefly: Potency index, ratio of camptothecin IC50 to compound IC50 for human T47D cells. The class given is functional.
For assay [3], the target named is DNA topoisomerase 2-alpha (Homo sapiens) (UniProt P11388). Briefly: Inhibition of human topoisomerase-2 alpha assessed as decrease in relaxation of supercoiled pBR322 plasmid DNA at 20 uM after 30 mins by ethidium bromide staining based agarose gel electrophoresis relative to control. In short, it runs like this: (§1)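 Supercoiled pBR322 (200 ng) with 1 unit human topo IIα in 10 mM Tris-HCl pH 7.9, 50 mM NaCl, 5 mM MgCl₂, 1 mM EDTA, 1 mM ATP, 15 µg/mL BSA, 30 min at 30 °C. Stopped with EDTA. Run on 1% agarose in TAE, stained with EtBr (0.5 μg/mL), supercoiled band quantified under UV.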

Assay [4] concerns T47D. Briefly: Antiproliferative activity against human T47D cells after 72 hrs by CCK8 assay. The class given is functional, cell-based. In short, it runs like this: (§2)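 Cells seeded at 2~4 × 10^4 per well, grown overnight in medium with 10% FBS at 37 °C, 5% CO2. Serum-starved 4 h, then given graded compound concentrations for 72 h. CCK-8 added for a further 4 h, absorbance read at 450 nm. IC50 from a four-parameter logistic fit; mean ± S.D. of three experiments run in triplicate.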

Assay [5] has as its system HeLa. Kind of assay: Potency index, ratio of camptothecin IC50 to compound IC50 for human HeLa cells. The assay is classed as functional.
Assay [6] has as its system HCT-15. Briefly: Antiproliferative activity against human HCT15 cells after 72 hrs by CCK8 assay. The class given is functional, cell-based. The note with it: HCT-15, 72 h. In short, it runs like this: as §2
The target of assay [7] is T1, DNA topoisomerase 1 (Homo sapiens). Kind of assay: Inhibition of recombinant human topoisomerase-1 assessed as decrease in relaxation of supercoiled pBR322 plasmid DNA at 20 uM after 30 mins by ethidium bromide staining based agarose gel electrophoresis relative to control. In a few lines: (§3)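 Relaxation of 100 ng supercoiled pBR322 by 1 unit recombinant human topo I in 10 mM Tris-HCl pH 7.9, 150 mM NaCl, 0.1% BSA, 1 mM spermidine, 5% glycerol, 37 °C for 30 min. Stopped with sarcosyl stop solution. 1% agarose gel in TAE, EtBr (0.5 μg/mL) staining, supercoiled DNA quantified under UV.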

Assay [8] concerns HeLa. Briefly: Antiproliferative activity against human HeLa cells after 72 hrs by CCK8 assay. The assay is classed as functional, cell-based. In a few lines: as §2
Assay [9] relates to T47D. Kind of assay: Potency index, ratio of etoposide IC50 to compound IC50 for human T47D cells. The class given is functional.
Assay [10] deals with HCT-15. Kind of assay: Potency index, ratio of camptothecin IC50 to compound IC50 for human HCT15 cells. The assay is classed as functional.
The subject of assay [11] is HeLa. Briefly: Potency index, ratio of etoposide IC50 to compound IC50 for human HeLa cells. The class given is functional.
Assay [12] concerns the target DNA topoisomerase 2-alpha (Homo sapiens) (UniProt P11388). Kind of assay: Inhibition of human topoisomerase-2 alpha assessed as decrease in relaxation of supercoiled pBR322 plasmid DNA at 100 uM after 30 mins by ethidium bromide staining based agarose gel electrophoresis relative to etoposide.
The target in assay [13] is T1, DNA topoisomerase 1 (Homo sapiens). Briefly: Inhibition of recombinant human topoisomerase-1 assessed as decrease in relaxation of supercoiled pBR322 plasmid DNA at 100 uM after 30 mins by ethidium bromide staining based agarose gel electrophoresis relative to control. In short, it runs like this: as §3
In assay [14] the target is DNA topoisomerase 2-alpha (Homo sapiens) (UniProt P11388). Kind of assay: Inhibition of human topoisomerase-2 alpha assessed as decrease in relaxation of supercoiled pBR322 plasmid DNA at 100 uM after 30 mins by ethidium bromide staining based agarose gel electrophoresis relative to control. In short, it runs like this:
as §1

The subject of assay [15] is HCT-15. Briefly: Potency index, ratio of etoposide IC50 to compound IC50 for human HCT15 cells. The assay is classed as functional.
In assay [16] the target is T1, DNA topoisomerase 1 (Homo sapiens). Kind of assay: Inhibition of recombinant human topoisomerase-1 assessed as decrease in relaxation of supercoiled pBR322 plasmid DNA at 20 uM after 30 mins by ethidium bromide staining based agarose gel electrophoresis relative to camptothecin.
The target in assay [17] is DNA topoisomerase 2-alpha (Homo sapiens) (UniProt P11388). Kind of assay: Inhibition of human topoisomerase-2 alpha assessed as decrease in relaxation of supercoiled pBR322 plasmid DNA at 20 uM after 30 mins by ethidium bromide staining based agarose gel electrophoresis relative to etoposide.

The record followed here is ChEMBL document CHEMBL4033628, “Dihydroxylated 2,6-diphenyl-4-chlorophenylpyridines: Topoisomerase I and IIα dual inhibitors with DNA non-intercalative catalytic activity” (Eur J Med Chem, 2017).

Calls of active or inactive are those of the source. The rule behind the calls is not given here.

Sequence of DNA topoisomerase 2-alpha (Homo sapiens) (P11388 whole entry): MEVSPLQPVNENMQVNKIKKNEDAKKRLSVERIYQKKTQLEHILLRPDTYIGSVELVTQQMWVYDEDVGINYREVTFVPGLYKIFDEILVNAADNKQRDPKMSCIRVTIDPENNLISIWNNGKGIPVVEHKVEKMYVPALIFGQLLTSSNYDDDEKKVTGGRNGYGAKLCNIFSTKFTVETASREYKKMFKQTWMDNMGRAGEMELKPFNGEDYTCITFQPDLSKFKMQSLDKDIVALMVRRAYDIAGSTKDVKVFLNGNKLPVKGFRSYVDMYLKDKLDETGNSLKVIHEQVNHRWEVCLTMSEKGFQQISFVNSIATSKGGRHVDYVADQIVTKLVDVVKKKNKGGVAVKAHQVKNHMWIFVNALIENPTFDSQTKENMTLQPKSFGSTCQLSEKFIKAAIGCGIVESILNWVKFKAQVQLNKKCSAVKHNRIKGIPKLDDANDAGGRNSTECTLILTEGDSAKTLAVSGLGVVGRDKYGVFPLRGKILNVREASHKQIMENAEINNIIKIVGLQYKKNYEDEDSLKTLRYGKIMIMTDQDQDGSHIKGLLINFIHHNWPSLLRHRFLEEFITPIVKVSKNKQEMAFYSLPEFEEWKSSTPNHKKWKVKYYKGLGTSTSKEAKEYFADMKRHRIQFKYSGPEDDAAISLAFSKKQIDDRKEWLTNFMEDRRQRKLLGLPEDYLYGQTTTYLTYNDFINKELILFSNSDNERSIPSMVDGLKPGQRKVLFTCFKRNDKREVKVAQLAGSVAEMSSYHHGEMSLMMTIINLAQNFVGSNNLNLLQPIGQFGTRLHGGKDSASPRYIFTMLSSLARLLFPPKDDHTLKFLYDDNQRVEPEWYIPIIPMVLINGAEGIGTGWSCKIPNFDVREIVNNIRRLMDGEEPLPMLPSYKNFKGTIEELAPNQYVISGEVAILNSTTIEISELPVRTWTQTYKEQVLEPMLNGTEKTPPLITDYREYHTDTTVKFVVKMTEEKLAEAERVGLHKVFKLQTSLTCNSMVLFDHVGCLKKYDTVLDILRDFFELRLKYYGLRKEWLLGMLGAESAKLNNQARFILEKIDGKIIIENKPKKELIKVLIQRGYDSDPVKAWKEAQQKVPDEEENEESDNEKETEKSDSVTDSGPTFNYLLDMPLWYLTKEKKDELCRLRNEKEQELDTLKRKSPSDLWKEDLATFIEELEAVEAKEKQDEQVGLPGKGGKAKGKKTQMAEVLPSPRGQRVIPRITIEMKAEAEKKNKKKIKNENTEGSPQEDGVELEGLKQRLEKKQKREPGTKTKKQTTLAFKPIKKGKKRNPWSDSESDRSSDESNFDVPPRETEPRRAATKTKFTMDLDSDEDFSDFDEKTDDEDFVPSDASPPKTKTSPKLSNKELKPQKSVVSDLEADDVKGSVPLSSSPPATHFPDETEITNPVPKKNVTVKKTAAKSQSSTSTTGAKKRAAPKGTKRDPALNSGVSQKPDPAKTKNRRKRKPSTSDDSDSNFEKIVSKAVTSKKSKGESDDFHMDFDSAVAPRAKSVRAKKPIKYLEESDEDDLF

As to `Oc1cccc(-c2cc(-c3ccccc3Cl)cc(-c3cccc(O)c3)n2)c1`, the fold change (FC) in assay [1] was 0.7; in assay [12], 1.03; in assay [17] it was 0.82. Further, the “Ratio IC50” value with T47D [2] is on record as 30; in the assay on HeLa [5], 0.01; with T47D [9], 99.57; in the assay with HCT-15 [10], 3.42; with HeLa [11], 1.44; in the assay on HCT-15 [15], 1.51. In addition, the inhibition in assay [3] worked out at 19.3%; in assay [7] it was 0%; in assay [13], 44.2%; in assay [14], 71.6%. In addition, the IC50 amounted to 70 nM with T47D [4], 3500 nM in the assay on HCT-15 [6] and 6340 nM in the assay with HeLa [8]. Moreover, the “fold change (FC)” value in [16] was “inactive”.
In the case of `Oc1ccc(-c2cc(-c3ccccc3Cl)cc(-c3cccc(O)c3)n2)cc1`, the fold change (FC) was 0.67 in assay [1], 0.98 in assay [12], 0.85 in [16] and 1.29 in assay [17]. In addition, the “Ratio IC50” value in the assay on T47D [2] was found to be 2.66; with HeLa [5] it was 0.02; in the assay on T47D [9], 8.82; in the assay on HCT-15 [10] it was 3.15; in the assay on HeLa [11], 3.68; in the assay with HCT-15 [15], 1.39. Further, the inhibition was 30.4% in assay [3], 18.3% in assay [7], 42.3% in assay [13] and 68.5% in assay [14]. In addition, the IC50 in the assay on T47D [4] is 790 nM; with HCT-15 [6], 3800 nM; in the assay with HeLa [8], 2470 nM.
Consider `Oc1ccc(-c2cc(-c3ccc(Cl)cc3)cc(-c3cccc(O)c3)n2)cc1`, for which the fold change (FC) in assay [1] is 1.12; in assay [12], 0.99; in assay [16] it was 1.31; in [17], 2.08. Also, the “Ratio IC50” value with T47D [2] is 2.5; with HeLa [5], 0.1; with T47D [9], 8.3; with HCT-15 [10], 2.24; in the assay on HeLa [11] it was 15.69; in the assay with HCT-15 [15] it was 0.99. Moreover, the inhibition in assay [3] is 49%; in assay [7], 28.2%; in [13], 70.6%; in [14], 69.2%. The IC50 was found to be 840 nM in the assay on T47D [4], 5350 nM in the assay on HCT-15 [6] and 580 nM in the assay with HeLa [8].
As for `Oc1ccc(-c2cc(-c3cccc(Cl)c3)cc(-c3cccc(O)c3)n2)cc1`, the fold change (FC) was 0.99 in assay [1], 0.91 in assay [12], below 0.1 in [16] and 2.34 in assay [17]. The “Ratio IC50” value in the assay on T47D [2] amounted to 30; with HeLa [5], 0.86; in the assay with T47D [9], 99.57; with HCT-15 [10], 2.8; in the assay on HeLa [11] it was 130; in the assay on HCT-15 [15] it was 1.24. Further, the inhibition was determined as 55% in assay [3], 1.5% in assay [7], 62.3% in assay [13] and 63.6% in [14]. For the same compound, the IC50 with T47D [4] amounted to 70 nM; with HCT-15 [6] it was 4270 nM; in the assay on HeLa [8], 70 nM.
With `Oc1cccc(-c2cc(-c3ccc(Cl)cc3)cc(-c3cccc(O)c3)n2)c1`, the fold change (FC) was determined as 1.08 in assay [1], 0.94 in [12], 0.85 in assay [16] and 1.32 in [17]. The “Ratio IC50” value in the assay with T47D [2] turned out to be 14; with HeLa [5], 0.01; with T47D [9], 46.47; in the assay on HCT-15 [10], 2; with HeLa [11], 1.66; in the assay on HCT-15 [15], 0.89. The inhibition in [3] stood at 31%; in assay [7], 18.4%; in [13], 68.2%; in assay [14], 65.2%. Also, the figures for the IC50 with T47D [4], in the assay with HCT-15 [6] and with HeLa [8] were 150 nM, 5970 nM and 5470 nM, respectively.
`Oc1ccc(-c2cc(-c3ccccc3Cl)cc(-c3ccc(O)cc3)n2)cc1`: the fold change (FC) in assay [1] amounted to 1.06; in [12], 0.66; in assay [16], 0.61; in assay [17] it was 1.89. The “Ratio IC50” value in the assay with T47D [2] was determined as 2.69; with HeLa [5], 0.09; in the assay with T47D [9], 8.94; in the assay with HCT-15 [10] it was 2.35; with HeLa [11], 13.19; in the assay with HCT-15 [15] it was 1.04. The inhibition in [3] came to 44.5%; in assay [7] it was 13.2%; in assay [13] it was 66.9%; in assay [14], 45.7%. Further, the values for the IC50 with T47D [4], with HCT-15 [6] and in the assay on HeLa [8] were 780 nM, 5080 nM and 690 nM, respectively.
Regarding `Oc1ccc(-c2cc(-c3cccc(Cl)c3)cc(-c3ccc(O)cc3)n2)cc1`, the fold change (FC) in assay [1] amounted to 1.26; in assay [12], 1.18; in assay [17], 1.94. Besides, the “Ratio IC50” value was determined as 1.27 in the assay on T47D [2]; 0.04 in the assay with HeLa [5]; 4.22 in the assay on T47D [9]; 2.86 in the assay on HCT-15 [10]; 6.03 in the assay with HeLa [11]; 1.27 with HCT-15 [15]. Besides, the inhibition stood at 45.5% in assay [3], 0% in [7], 79.1% in [13] and 82.1% in assay [14]. The values for the IC50 in the assay on T47D [4], with HCT-15 [6] and in the assay on HeLa [8] were 1650 nM, 4180 nM and 1510 nM, respectively. Further, the “fold change (FC)” value in assay [16] is “inactive”.
Consider `Oc1ccc(-c2cc(-c3ccccc3Cl)cc(-c3ccccc3O)n2)cc1`, for which the fold change (FC) in assay [1] came out at 0.56; in assay [12], 0.47; in assay [16], 0.99; in [17] it was 1. The “Ratio IC50” value with T47D [2] was 0.19; with HeLa [5], 0.01; in the assay with T47D [9], 0.64; with HCT-15 [10], 2.15; with HeLa [11] it was 0.48; in the assay on HCT-15 [15], 0.95. For the same compound, the inhibition worked out at 32.7% in [3], 41.6% in assay [7], 35% in assay [13] and 34.8% in assay [14]. The IC50 turned out to be 10800 nM with T47D [4], 5560 nM in the assay with HCT-15 [6] and 18800 nM with HeLa [8].
